Source: ChEMBL document CHEMBL4325902, “Design, synthesis and biological evaluation of novel, orally bioavailable pyrimidine-fused heterocycles as influenza PB2 inhibitors” (Eur J Med Chem, 2019)

How the values were obtained:
[1] = Cytotoxicity against MDCK cells assessed as reduction in cell viability after 5 days by CCK-8 assay; type: cell-based, Canis lupus familiaris; conditions: dog
Method in brief: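 MDCK cells seeded at 2×10^3 per well and grown overnight at 37°C, 5% CO2. Diluted compound (0.5% DMSO final) added without virus, then 5 days at 37°C. Viability read by CCK-8. CC50 is the concentration cutting viability to 50% of control, from a dose-response fit.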

[2] = Clearance in CD-1 mouse at 0.5 mg/kg, iv; type: ADME, organism-based; conditions: in vivo
Method in brief: (§1)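 Male CD-1 mice, n=3 per dose, values are cohort means. Cassette PK: 0.5 mg/kg iv and 1 mg/kg po, both in 20% Solutol in water. Reported parameters are clearance, T1/2, Vd, AUC, Cmax, Tmax and %F.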

[3] = Cmax in CD-1 mouse at 1 mg/kg, po; type: ADME, organism-based; set-up: dose 1 mg/kg, route oral; conditions: in vivo; method in brief: as §1
[4] = Tmax in CD-1 mouse at 1 mg/kg, po; type: ADME, organism-based; conditions: in vivo; method in brief: as §1
[5] = AUC in CD-1 mouse at 1 mg/kg, po; type: ADME, organism-based; conditions: in vivo; method in brief: as §1
[6] = Oral bioavailability in CD-1 mouse at 1 mg/kg; type: ADME, organism-based; conditions: in vivo; method in brief: as §1
[7] = Volume of distribution in CD-1 mouse at 0.5 mg/kg, iv; type: ADME, organism-based; conditions: in vivo; method in brief: as §1
[8] = AUC in CD-1 mouse at 0.5 mg/kg, iv; type: ADME, organism-based; conditions: in vivo; method in brief: as §1
[9] = Half life in CD-1 mouse at 0.5 mg/kg, iv; type: ADME, organism-based; conditions: in vivo; method in brief: as §1
[10] = Half life in CD-1 mouse liver microsomes at 1 uM preincubated for 10 mins followed by NADPH addition measured up to 60 mins by LC/MS/MS analysis; type: ADME, Microsome
Method in brief: (§2)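 Test compound at 1 µM with 0.5 mg/mL liver microsomal protein (CD-1 mouse, SD rat or human) in 100 mM potassium phosphate, pH 7.4. Preincubated 10 min at 37°C, then started with NADPH (1 mM generating system). Sampled at 0–60 min and stopped with cold acetonitrile containing internal standards. Compound loss gave T1/2. A no-NADPH control ran 60 min.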

[11] = Half life in Sprague-Dawley rat liver microsomes at 1 uM preincubated for 10 mins followed by NADPH addition measured up to 60 mins by LC/MS/MS analysis; type: ADME, Microsome; method in brief: as §2
[12] = Half life in human liver microsomes at 1 uM preincubated for 10 mins followed by NADPH addition measured up to 60 mins by LC/MS/MS analysis; type: ADME, Microsome; method in brief: as §2
[13] = AUC in CD-1 mouse at 10 mg/kg, po; type: ADME, organism-based; conditions: in vivo
Method in brief: (§3)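 Male CD-1 mice, n=3 per dose, values are cohort means. Dosed 1 mg/kg iv and 10 mg/kg po, each in 20% Solutol in water. Reported parameters are Cl, T1/2, Vd, AUC, Cmax, Tmax and %F.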

[14] = Half life in CD-1 mouse at 1 mg/kg, iv; type: ADME, organism-based; conditions: in vivo; method in brief: as §3
[15] = Volume of distribution in CD-1 mouse at 1 mg/kg, iv; type: ADME, organism-based; conditions: in vivo; method in brief: as §3
[16] = Oral bioavailability in CD-1 mouse at 10 mg/kg; type: ADME, organism-based; conditions: in vivo; method in brief: as §3
[17] = Clearance in CD-1 mouse at 1 mg/kg, iv; type: ADME, organism-based; conditions: in vivo; method in brief: as §3
[18] = AUC in CD-1 mouse at 1 mg/kg, iv; type: ADME, organism-based; conditions: in vivo; method in brief: as §3
[19] = Tmax in CD-1 mouse at 10 mg/kg, po; type: ADME, organism-based; conditions: in vivo; method in brief: as §3
[20] = Cmax in CD-1 mouse at 10 mg/kg, po; type: ADME, organism-based; set-up: dose 10 mg/kg, route oral; conditions: in vivo; method in brief: as §3

O=C(O)[C@H]1C2CCC(CC2)[C@@H]1Nc1nc(-c2c[nH]c3ncc(F)cc23)nc2c1CS(=O)(=O)C2
CC50 at 120 h [1]: > 50 µM

N#Cc1cn([C@H]2C3CCC(CC3)[C@@H]2C(=O)O)c2nc(-c3c[nH]c4ncc(F)cc34)ncc12
CC50 at 120 h [1]: 5.4 µM

Cn1cc(F)c2c(N[C@H]3C4CCC(CC4)[C@@H]3C(=O)O)nc(-c3c[nH]c4ncc(F)cc34)nc21
CC50 at 120 h [1]: 0.6 µM

O=C(O)[C@H]1C2CCC(CC2)[C@@H]1Nc1nc(-c2c[nH]c3ccc(F)cc23)ncc1F
CC50 at 120 h [1]: 10 µM

O=C(O)[C@H]1C2CCC(CC2)[C@@H]1Nc1nc(-c2c[nH]c3ncc(F)cc23)nc2cscc12
clearance [2]: 73.7 mL/min/kg
Cmax [3]: 29.2 nM
Tmax [4]: 19.8 min
AUC [5]: 0.0488 µM·h
bioavailability [6]: 10%
CC50 at 120 h [1]: > 50 µM
Vd [7]: 5.7 L/kg
AUC [8]: 0.252 µM·h
half-life [9]: 78 min

O=C(O)[C@H]1C2CCC(CC2)[C@@H]1Nc1nc(-c2c[nH]c3ncc(F)cc23)nc2ccsc12
half-life at 1 µM [10]: 48.5 min
clearance [2]: 18.9 mL/min/kg
Cmax [3]: 172 nM
Tmax [4]: 24 min
AUC [5]: 0.69 µM·h
half-life at 1 µM [11]: 52.2 min
bioavailability [6]: 37%
CC50 at 120 h [1]: 1.5 µM
Vd [7]: 2.4 L/kg
AUC [8]: 1.01 µM·h
half-life at 1 µM [12]: 49.7 min
half-life [9]: 120 min

O=C(O)[C@H]1C2CCC(CC2)[C@@H]1Nc1nc(-c2c[nH]c3ncc(F)cc23)nc2c1S(=O)(=O)CC2
CC50 at 120 h [1]: > 50 µM

O=C(O)[C@H]1C2CCC(CC2)[C@@H]1Nc1nc(-c2c[nH]c3ncc(F)cc23)nc2c1CSC2
CC50 at 120 h [1]: 4.4 µM

O=C(O)[C@H]1C2CCC(CC2)[C@@H]1n1ccc2cnc(-c3c[nH]c4ncc(F)cc34)nc21
CC50 at 120 h [1]: 4 µM

O=C(O)[C@H]1C2CCC(CC2)[C@@H]1Nc1nc(-c2c[nH]c3ncc(F)cc23)nc2sccc12
half-life at 1 µM [10]: 61.1 min
Cmax [3]: 509 nM
Tmax [4]: 49.8 min
AUC [5]: 1.35 µM·h
half-life at 1 µM [11]: 90.9 min
CC50 at 120 h [1]: 0.6 µM
half-life at 1 µM [12]: 104 min

O=C(O)[C@H]1C2CCC(CC2)[C@@H]1Nc1nc(-c2n[nH]c3ncc(F)cc23)nc2ccsc12
half-life at 1 µM [10]: 41 min
half-life at 1 µM [11]: 73 min
CC50 at 120 h [1]: 0.2 µM
half-life at 1 µM [12]: 77 min

O=C(O)[C@H]1C2CCC(CC2)[C@@H]1Nc1nc(-c2c[nH]c3ncc(F)cc23)nc2cc(F)cnc12
CC50 at 120 h [1]: 1.4 µM

O=C(O)[C@H]1C2CCC(CC2)[C@@H]1n1cnc2cnc(-c3c[nH]c4ncc(F)cc34)nc21
CC50 at 120 h [1]: 21.7 µM

O=C(O)[C@H]1C2CCC(CC2)[C@@H]1Nc1nc(-c2c[nH]c3ncc(F)cc23)nc2c1SCC2
half-life at 1 µM [10]: 51.3 min
AUC [13]: 19.5 µM·h
half-life [14]: 138 min
Vd [15]: 2.3 L/kg
bioavailability [16]: 71%
clearance [17]: 13.8 mL/min/kg
half-life at 1 µM [11]: 115 min
AUC [18]: 2.79 µM·h
CC50 at 120 h [1]: 4.5 µM
Tmax [19]: 15 min
Cmax [20]: 15 µM
half-life at 1 µM [12]: 99.6 min

O=C(O)[C@H]1C2CCC(CC2)[C@@H]1Nc1nc(-c2c[nH]c3ncc(F)cc23)nc2c1CCC2
CC50 at 120 h [1]: 10 µM

O=C(O)[C@H]1C2CCC(CC2)[C@@H]1Nc1nc(-c2n[nH]c3ncc(F)cc23)nc2c1SCC2
half-life at 1 µM [10]: 103 min
AUC [13]: 152 µM·h
half-life [14]: 180 min
Vd [15]: 0.2 L/kg
bioavailability [16]: 57%
clearance [17]: 1.3 mL/min/kg
half-life at 1 µM [11]: > 145 min
AUC [18]: 28.7 µM·h
CC50 at 120 h [1]: 4.9 µM
Tmax [19]: 40.2 min
Cmax [20]: 32.6 µM
half-life at 1 µM [12]: > 145 min

O=C(O)[C@H]1C2CCC(CC2)[C@@H]1Nc1nc(-c2c[nH]c3ncc(F)cc23)nc2cccnc12
CC50 at 120 h [1]: 7 µM

O=C(O)[C@H]1C2CCC(CC2)[C@@H]1Nc1nc(-c2c[nH]c3ncc(F)cc23)nc2nccnc12
CC50 at 120 h [1]: 46 µM

O=C(O)[C@H]1C2CCC(CC2)[C@@H]1Nc1nc(-c2c[nH]c3ncc(F)cc23)nc2[nH]ccc12
CC50 at 120 h [1]: 15 µM

Cc1cccc2nc(N[C@H]3C4CCC(CC4)[C@@H]3C(=O)O)nc(-c3c[nH]c4ncc(F)cc34)c12
CC50 at 120 h [1]: 2.1 µM

O=C(O)[C@H]1C2CCC(CC2)[C@@H]1Nc1nc(-n2ccc3ncc(F)cc32)ncc1F
CC50 at 120 h [1]: 1.1 µM

O=C(O)[C@H]1C2CCC(CC2)[C@@H]1Nc1nc(-c2c[nH]c3ncc(F)cc23)nc2c1CCS2
CC50 at 120 h [1]: 5.6 µM

O=C(O)[C@H]1C2CCC(CC2)[C@@H]1Nc1nc(-c2c[nH]c3ncc(F)cc23)ncc1F [PIMODIVIR]
half-life at 1 µM [10]: > 145 min
AUC [13]: 13.4 µM·h
half-life [14]: 114 min
Vd [15]: 7.1 L/kg
bioavailability [16]: 100%
clearance [17]: 30.9 mL/min/kg
half-life at 1 µM [11]: > 145 min
AUC [18]: 1.36 µM·h
CC50 at 120 h [1]: 12 µM
Tmax [19]: 150 min
Cmax [20]: 2.05 µM
half-life at 1 µM [12]: > 145 min

Cc1cccc2nc(-c3c[nH]c4ncc(F)cc34)nc(N[C@H]3C4CCC(CC4)[C@@H]3C(=O)O)c12
CC50 at 120 h [1]: 4.7 µM

O=C(O)[C@H]1C2CCC(CC2)[C@@H]1Nc1nc(-c2c[nH]c3ncc(F)cc23)nc2c1CCCC2
CC50 at 120 h [1]: > 50 µM

O=C(O)[C@H]1C2CCC(CC2)[C@@H]1Nc1nc(-c2c[nH]c3ncc(F)cc23)nc2cc(C(F)F)sc12
CC50 at 120 h [1]: 3.3 µM

O=C(O)[C@H]1C2CCC(CC2)[C@@H]1Nc1nc(-c2n[nH]c3ncc(F)cc23)nc2sccc12
half-life at 1 µM [10]: 33 min
half-life at 1 µM [11]: 65 min
CC50 at 120 h [1]: 2.7 µM
half-life at 1 µM [12]: 71 min

Cc1cnc2c(N[C@H]3C4CCC(CC4)[C@@H]3C(=O)O)nc(-c3c[nH]c4ncc(F)cc34)nc2c1
CC50 at 120 h [1]: 4.9 µM

O=C(O)[C@H]1C2CCC(CC2)[C@@H]1N1CCOc2cnc(-c3c[nH]c4ncc(F)cc34)nc21
CC50 at 120 h [1]: > 50 µM

O=C(O)[C@H]1C2CCC(CC2)[C@@H]1Nc1nc(-c2c[nH]c3ncc(F)cc23)nc2ccoc12
CC50 at 120 h [1]: 6.2 µM

O=C(O)[C@H]1C2CCC(CC2)[C@@H]1Nc1nc(-c2c[nH]c3ncc(F)cc23)nc2cccc(F)c12
CC50 at 120 h [1]: 1.8 µM

O=C(O)[C@H]1C2CCC(CC2)[C@@H]1Nc1nc(-c2c[nH]c3ncc(F)cc23)nc2scnc12
CC50 at 120 h [1]: 1.5 µM

N#Cc1csc2c(N[C@H]3C4CCC(CC4)[C@@H]3C(=O)O)nc(-c3c[nH]c4ncc(F)cc34)nc12
CC50 at 120 h [1]: 0.7 µM
